ChEMBL document CHEMBL1154079

Tests used:
[1] = target: T1, Quinolone resistance protein NorA (Staphylococcus aureus) (UniProt P0A0J7); assay: Inhibition of NorA efflux pump in Staphylococcus aureus 1199B assessed as reduction in MIC of ciprofloxacin by broth checkerboard method
T1 sequence (whole entry): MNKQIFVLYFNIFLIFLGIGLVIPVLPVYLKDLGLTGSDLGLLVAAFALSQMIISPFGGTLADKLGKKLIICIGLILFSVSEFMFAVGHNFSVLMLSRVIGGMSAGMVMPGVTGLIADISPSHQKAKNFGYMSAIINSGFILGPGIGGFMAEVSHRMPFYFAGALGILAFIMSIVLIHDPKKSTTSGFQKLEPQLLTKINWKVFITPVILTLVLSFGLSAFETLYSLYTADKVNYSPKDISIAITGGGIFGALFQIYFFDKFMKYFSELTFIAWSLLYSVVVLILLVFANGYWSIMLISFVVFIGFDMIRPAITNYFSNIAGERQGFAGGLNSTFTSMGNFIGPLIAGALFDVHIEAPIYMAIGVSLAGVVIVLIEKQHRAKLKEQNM

[2] = target: T1, Quinolone resistance protein NorA (Staphylococcus aureus); assay: Inhibition of NorA efflux pump in Staphylococcus aureus 1199B assessed as reduction of ciprofloxacin MIC after 24 hrs by broth checkerboard method
[3] = target: T1, Quinolone resistance protein NorA (Staphylococcus aureus); assay: Inhibition of NorA efflux pump in Staphylococcus aureus 1199B after 24 hrs by broth checkerboard method
[4] = target: T1, Quinolone resistance protein NorA (Staphylococcus aureus); assay: Inhibition of NorA efflux pump in Staphylococcus aureus 1199B assessed as potentiation of ciprofloxacin-induced antimicrobial activity after 24 hrs by broth checkerboard method
Summary of the method: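 Potentiation factor was derived from 24 h, 37 °C checkerboard ciprofloxacin MICs against S. aureus 1199B in Mueller-Hinton broth. Each inhibitor-concentration column was weighted in ascending order: 10 for column 2 (50), adding 10 per column up to 70 for […] (0.8), so that activity at lower inhibitor concentrations counts more.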

Row | MEC [1] [µg/mL] | fold change (FC) [2] | MIC [3] [µg/mL] | PF [4] | logPF [4] | Compound
1 | 50 | 2 | > 100 | 20 | 1.3 | O=C(CCCCc1ccc2c(c1)OCO2)N1CCCCC1
2 | 25 | 2 | > 100 | 60 | 1.78 | CC(C)CNC(=O)/C=C/C=C/c1ccc2c(c1)OCO2
3 | – | – | 8 | – | – | O=C(O)c1cn(C2CC2)c2cc(N3CCNCC3)c(F)cc2c1=O
4 | 25 | – | > 100 | 60 | 1.78 | O=C(/C=C/C=C/c1ccc2c(c1)OCO2)N1CCCCC1
5 | 25 | 2 | > 100 | 60 | 1.78 | N#Cc1ccc(NC(=O)/C=C/C=C/c2ccc3c(c2)OCO3)cc1
6 | 50 | 0 | > 100 | – | – | CC(C)NC(=O)/C=C/C=C/c1ccc2c(c1)OCO2
7 | 50 | 0 | > 100 | – | – | O=C(/C=C/C=C/c1ccc2c(c1)OCO2)N1CCOCC1
8 | 25 | 4 | > 100 | 260 | 2.42 | CC(=O)Nc1ccccc1NC(=O)/C=C/C=C/c1ccc2c(c1)OCO2
9 | 25 | 4 | > 100 | 260 | 2.42 | CC(=O)Nc1ccc(NC(=O)/C=C/C=C/c2ccc3c(c2)OCO3)cc1
10 | 50 | 0 | > 100 | – | – | O=C(O)/C=C/C=C/c1ccc2c(c1)OCO2
11 | 3.12 | 2 | > 100 | 300 | 2.48 | O=C(/C=C/C=C/c1ccc2c(c1)OCO2)Nc1ccc(NC(=O)c2ccccc2)cc1
12 | 25 | 2 | > 100 | 60 | 1.78 | O=C(/C=C/C=C/c1ccc2c(c1)OCO2)Nc1cccc(CO)c1
13 | 50 | 2 | > 100 | 20 | 1.3 | CCN(CC)C(=O)CCCCc1ccc2c(c1)OCO2
14 | 6.25 | 2 | > 100 | 200 | 2.3 | O=C(/C=C/C=C/c1ccc2c(c1)OCO2)Nc1ccc(CO)cc1
15 | 50 | 0 | > 100 | – | – | CCC(CO)NC(=O)/C=C/C=C/c1ccc2c(c1)OCO2 (stereo not drawn)
16 | 25 | 2 | > 100 | 60 | 1.78 | CC(O)CCNC(=O)/C=C/C=C/c1ccc2c(c1)OCO2 (stereo not drawn)

Row | MEC [1] [µg/mL] | fold change (FC) [2] | MIC [3] [µg/mL] | PF [4] | logPF [4] | Compound
17 | 6.25 | 2 | > 100 | 200 | 2.3 | O=C(/C=C/C=C/c1ccc2c(c1)OCO2)Nc1nc2ccccc2s1
18 | 25 | 2 | > 100 | 60 | 1.78 | O=C(/C=C/C=C/c1ccc2c(c1)OCO2)Nc1ccccc1CO
19 | 25 | 2 | > 100 | 60 | 1.78 | CN1CCN(C(=O)/C=C/C=C/c2ccc3c(c2)OCO3)CC1
20 | 25 | 2 | > 100 | 60 | 1.78 | CCN(CC)C(=O)/C=C/C=C/c1ccc2c(c1)OCO2
21 | 50 | 0 | > 100 | – | – | CCCNC(=O)/C=C/C=C/c1ccc2c(c1)OCO2
22 | 3.12 | 2 | > 100 | 360 | 2.56 | O=C(/C=C/C=C/c1ccc2c(c1)OCO2)Nc1ccc(C(=O)Nc2ccccc2)cc1
23 | 25 | 2 | > 100 | 60 | 1.78 | CC(C)CCNC(=O)/C=C/C=C/c1ccc2c(c1)OCO2
24 | 50 | 4 | > 100 | 140 | 2.15 | O=C(/C=C/C=C/c1ccc2c(c1)OCO2)Nc1ccccc1
25 | – | 2 | – | 60 | 1.78 | CCC(CC)NC(=O)/C=C/C=C/c1ccc2c(c1)OCO2
26 | 25 | 2 | > 100 | 60 | 1.78 | NC(=O)c1ccc(NC(=O)/C=C/C=C/c2ccc3c(c2)OCO3)cc1
27 | 3.12 | 2 | > 100 | 300 | 2.48 | O=C(/C=C/C=C/c1ccc2c(c1)OCO2)Nc1ccc2ncsc2c1
28 | 12.5 | 4 | > 100 | 320 | 2.51 | CC(=O)Nc1cccc(NC(=O)/C=C/C=C/c2ccc3c(c2)OCO3)c1
29 | 50 | 4 | > 100 | 140 | 2.15 | O=C(/C=C/C=C/c1ccc2c(c1)OCO2)NCC(O)c1ccccc1 (stereo not drawn)
30 | 50 | 8 | > 100 | 660 | 2.82 | N#Cc1cccc(NC(=O)/C=C/C=C/c2ccc3c(c2)OCO3)c1
31 | 50 | 2 | > 100 | 20 | 1.3 | CC(=O)Nc1ccccc1NC(=O)CCCCc1ccc2c(c1)OCO2
